Results on 8 molecules are retold here after ChEMBL document CHEMBL4823323, “Monocyclic Nitro-heteroaryl Nitrones with Dual Mechanism of Activation: Synthesis and Antileishmanial Activity” (ACS Med Chem Lett, 2021).

Series [1] in a line: Selectivity index, ratio of CC50 for cytotoxicity against BALB/c mouse peritoneal macrophages assessed as reduction in cell viability incubated for 72 hrs by resazurin dye based fluorescence assay to IC50 for antileishmanial activity against intracellular Leishmania amazonensis MHOM/BR/77/LTB 0016 amastigotes infected in BALB/c mouse peritoneal macrophage. The settings on record: read-out: Selectivity Index. In kind it is toxicity. The gist of the method:
(§1)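 CC50 values are means of three independent experiments, each in triplicate, ± standard error; selectivity index taken as macrophage CC50 divided by intracellular amastigote EC50.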
In general terms: Resazurin is reduced to fluorescent resorufin, in cell work by metabolically active cells.

For series [2], the system named is Leishmania amazonensis. Put plainly: Antileishmanial activity against intracellular Leishmania amazonensis MHOM/BR/77/LTB 0016 amastigotes infected in BALB/c mouse peritoneal macrophage assessed as reduced parasite growth incubated for 72 hrs by PANOTIC staining based assay. In kind it is functional, organism-based. The settings on record: MHOM/BR/77/LTB 0016, Peritoneal macrophage. The essentials:
(§2)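 Values are averages of three independent experiments run in triplicate ± standard error.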

Series [3] in a line: Selectivity index, ratio of CC50 for cytotoxicity against BALB/c mouse peritoneal macrophages assessed as reduction in cell viability incubated for 72 hrs by resazurin dye based fluorescence assay to IC50 for antileishmanial activity against intracellular Leishmania infantum MHOM/MA/67/ITMAP-263 amastigotes infected in BALB/c mouse peritoneal macrophage. In kind it is toxicity. Conditions: read-out: Selectivity Index. The gist of the method: as §1

A short description of series [4]: Cytotoxicity against BALB/c mouse peritoneal macrophages assessed as reduction in cell viability incubated for 72 hrs by resazurin dye based fluorescence assay. Further details: species or system Peritoneal macrophage. The essentials: as §1
The subject of series [5] is Leishmania amazonensis. Put plainly: Antileishmanial activity against Leishmania amazonensis MHOM/BR/77/LTB 0016 promastigotes assessed as inhibition of parasite growth incubated for 72 hrs by resazurin dye based assay. In kind it is functional, organism-based. Conditions: MHOM/BR/77/LTB 0016, 72 h. The essentials: as §2
Series [6] relates to Leishmania infantum. Put plainly: Antileishmanial activity against intracellular Leishmania infantum MHOM/MA/67/ITMAP-263 amastigotes infected in BALB/c mouse peritoneal macrophage assessed as reduced parasite growth incubated for 72 hrs by PANOTIC staining based assay. Conditions: MHOM/MA/67/ITMAP-263, Peritoneal macrophage. In kind it is functional, organism-based. The essentials:
as §2

Series [7] concerns Leishmania infantum. Put plainly: Antileishmanial activity against Leishmania infantum MHOM/MA/67/ITMAP-263 promastigotes assessed as inhibition of parasite growth incubated for 72 hrs by resazurin dye based assay. Type of series: functional, organism-based. The settings on record: MHOM/MA/67/ITMAP-263, 72 h. The essentials: as §2
Series [8] is described as follows: Metabolic stability in human liver S9 fraction assessed as drug recovery at pH 7.4 in the presence of NADPH cofactor measured upto 60 mins by LC/MS/MS analysis. The settings on record: s9, pH 7.4, 1 h. In kind it is ADME, subcellular.
The test system of series [9] is Leishmania infantum. Put plainly: Antileishmanial activity in Leishmania infantum promastigotes intraperitoneally infected in BALB/c mouse assessed as reduced parasite load in spleen at 100 mg/kg, po twice a day followed by omeprazole administration 1 hr prior to test compound administration for 5 consecutive days relative to control. Further details: scale not given: the % may be the effect or the level left. In kind it is functional. Conditions: time 5 day. The essentials:
(§3)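 BALB/c mice (n=5) infected intraperitoneally with 1 × 10^8 L. infantum promastigotes; treatment began seven days post-infection. Oral omeprazole 10mg given 1 h before each oral dose of test compound (25, 50, 100 mg/kg) every 12 h for five consecutive days. Controls received vehicle or miltefosine 22mg/kg twice daily. Spleen and liver parasite load estimated by limiting dilution.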

The nature of series [10]: Electrochemical behavior of the compound in aprotic medium assessed as redox potential using glassy carbon electrode by cyclic voltammetry analysis. Type of series: physicochemical.
Series [11] relates to Leishmania infantum. Put plainly: Antileishmanial activity in Leishmania infantum promastigotes intraperitoneally infected in BALB/c mouse assessed as reduced parasite load in liver at 25 to 100 mg/kg, po twice a day followed by omeprazole administration 1 hr prior to test compound administration for 5 consecutive days relative to control. Also noted: scale not given: the % may be the effect or the level left. In kind it is functional. The settings on record: dose 25-100 mg/kg, time 5 day. The essentials: as §3

The subject of series [12] is Leishmania donovani. In words: Antileishmanial activity against Leishmania donovani LdBOB derived from MHOM/SD/62/1 S-CL2D promastigotes overexpressing NTR1 incubated for 72 hrs by resazurin dye based assay. Type of series: functional, organism-based. The essentials:
(§4)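 IC50 is the mean ± standard error of three independent experiments, each run in triplicate.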

The subject of series [13] is Leishmania donovani. Put plainly: Selectivity index, ratio of IC50 for antileishmanial activity against wild type Leishmania donovani promastigotes to IC50 for antileishmanial activity against Leishmania donovani LdBOB derived from MHOM/SD/62/1 S-CL2D promastigotes overexpressing NTR1. Type of series: functional.
Series [14] in a line: Stability in pooled mouse plasma at pH 7.4 assessed as parent compound remaining incubated for 240 mins by LC/MS/MS analysis. Type of series: ADME, cell-free. The settings on record: pH 7.4, 4 h.
Series [15] can be described thus: Chemical stability of the compound assessed as degradation product at pH 7 measured after 240 mins. Type of series: physicochemical. Conditions: buffer, pH 7, 4 h.
Series [16] deals with Leishmania donovani. Put plainly: Selectivity index, ratio of IC50 for antileishmanial activity against wild type Leishmania donovani promastigotes to IC50 for antileishmanial activity against Leishmania donovani LdBOB derived from MHOM/SD/62/1 S-CL2D promastigotes overexpressing NTR2. Type of series: functional.
For series [17], the system named is Leishmania infantum. In words: Antileishmanial activity in Leishmania infantum promastigotes intraperitoneally infected in BALB/c mouse assessed as reduced parasite load in spleen at 50 mg/kg, po twice a day followed by omeprazole administration 1 hr prior to test compound administration for 5 consecutive days relative to control. Type of series: functional. Further details: scale not given: the % may be the effect or the level left. Conditions: time 5 day. The essentials:
as §3

For series [18], the system named is Leishmania amazonensis. Put plainly: Induction of ROS production in Leishmania amazonensis promastigotes measured by H2DCFDA probe based fluorescence analysis. Type of series: functional. The settings on record: time hrs <=4. The gist of the method: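 L. amazonensis promastigotes exposed to compounds at concentrations based on the anti-promastigote EC50, with ROS followed kinetically over 4 h using H2DCFDA fluorescence; means ± SD, n=3.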

Series [19] is described as follows: Chemical stability of the compound assessed as degradation product at pH 2 measured after 240 mins. In kind it is physicochemical. The settings on record: buffer, pH 2, 4 h.
The next series deals with Peritoneal macrophage. Put plainly: Induction of ROS production in mouse peritoneal macrophages at EC50 concentration measured upto 4 hrs by H2DCFDA probe based fluorescence analysis. Type of series: functional, cell-based. Conditions: time hrs <=4. The gist of the method:
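Murine peritoneal macrophages incubated 4 h with 0.5×, 1× and 2× EC50 of compounds (concentrations taken from the anti-promastigote assay); ROS quantified with H2DCFDA; means ± SD, n=3.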

The subject of series [20] is Leishmania donovani. In words: Antileishmanial activity against wild type Leishmania donovani promastigotes incubated for 72 hrs by resazurin dye based assay. Type of series: functional, organism-based. The gist of the method:
as §4

The nature of series [21]: Aqueous solubility of the compound at pH 7.4 measured after 24 hrs by UHPLC-HRMS analysis. The settings on record: buffer. Type of series: physicochemical.
Series [22] deals with Leishmania donovani. Put plainly: Antileishmanial activity against Leishmania donovani LdBOB derived from MHOM/SD/62/1 S-CL2D promastigotes overexpressing NTR2 incubated for 72 hrs by resazurin dye based assay. Type of series: functional, organism-based. The gist of the method: as §4

Active and inactive are the calls of the source. The rule behind the calls is not given here.

By IC50 is commonly meant the concentration at which inhibition is half-maximal. The CC50 is the concentration that lowers cell viability or growth by half. For `CCCCCCCCCCCCCCCCOP(=O)([O-])OCC[N+](C)(C)C` [MILTEFOSINE], the results for the selectivity ratio at 72 h in series [1] and in series [3] were 28 and 193, respectively. Also, the IC50 in the series on Leishmania amazonensis [2] was determined as 3.4 µM; with Leishmania amazonensis [5], 7.01 µM; with Leishmania infantum [6], 0.5 µM; in the series with Leishmania infantum [7], 9.81 µM. The CC50 at 72 h in series [4] turned out to be 96.5 µM.

What is called solubility is the dissolved amount per volume that the medium holds. On to `C/[N+]([O-])=C/c1ccc([N+](=O)[O-])o1`, for which the Stabilty entry in series [8] and in series [14] was “Stable” in each case. Also, the Activity in the series on Leishmania infantum [9] is given as 95%; in series [10] it was -0.62 V; with Leishmania infantum [11], greater than 75%; in the series on Leishmania infantum [17], 76.6%. The selectivity ratio at 72 h worked out at 47 in [1] and 295 in [3]. Also, the IC50 is 1.07 µM with Leishmania amazonensis [2]; 0.03 µM in the series on Leishmania donovani [12]; 9.37 µM in the series on Leishmania amazonensis [5]; 0.17 µM with Leishmania infantum [6]; 0.88 µM in the series with Leishmania infantum [7]; 1.16 µM in the series on Leishmania donovani [20]. Besides, the IC50 with Leishmania donovani [22] amounted to 0.19 µM. Besides, the Ratio IC50 in the series on Leishmania donovani [13] amounted to 38; in the series with Leishmania donovani [16], 6.1. Moreover, the CC50 at 72 h in [4] came out at 49.9 µM. In addition, the values for the Drug degradation in series [15] and in series [19] were greater than 25% and 40%, respectively. The outcome in the series on Leishmania amazonensis [18] and with Peritoneal macrophage was inactive. In [21], the solubility at 24 h is greater than 10 µM.

On to `C/[N+]([O-])=C\c1ccc([N+](=O)[O-])cc1`, for which, in [10], the Activity is -0.68 V. Further, the CC50 at 72 h in [4] is greater than 100 µM. Also, the IC50 in the series on Leishmania amazonensis [5] and in the series on Leishmania infantum [7] was greater than 100 µM throughout.

Consider `O=[N+]([O-])c1ccc(/C=[N+](\[O-])Cc2ccccc2)o1`, for which the selectivity ratio at 72 h in series [1] turned out to be 15.6; in series [3], 5.7. The IC50 with Leishmania amazonensis [2] is 2.04 µM; in the series on Leishmania donovani [12], 1.22 µM; in the series on Leishmania amazonensis [5], 0.21 µM; in the series with Leishmania infantum [6], 4.49 µM; in the series on Leishmania infantum [7] it was 0.22 µM; with Leishmania donovani [20], 0.99 µM. Moreover, in the series with Leishmania donovani [22], 1.33 µM corresponded to half-maximal inhibition (IC50). The values for the Ratio IC50 in the series on Leishmania donovani [13] and in the series on Leishmania donovani [16] were 0.81 and 0.74, respectively. The CC50 at 72 h in series [4] was 31.9 µM.

Regarding `O=Cc1ccc([N+](=O)[O-])s1`, in series [1], the selectivity ratio at 72 h was less than 0.5. For the same molecule, the IC50 in the series on Leishmania amazonensis [2] was greater than 11.5 µM; in the series with Leishmania amazonensis [5], 5.11 µM; in the series on Leishmania infantum [7], 1.39 µM. The 50% cytotoxic concentration (CC50) at 72 h in [4] was 6.25 µM.

For `O=Cc1cccs1` [2-THIOPHENENECARBOXALDEHYDE], the IC50 with Leishmania amazonensis [5] and in the series on Leishmania infantum [7] was greater than 100 µM throughout.

With `O=Cc1ccc([N+](=O)[O-])cc1`, the Activity in series [10] is reported as -0.58 V. The IC50 with Leishmania amazonensis [5] and in the series on Leishmania infantum [7] was greater than 100 µM throughout.

In the case of `C/[N+]([O-])=C/c1ccco1`, the CC50 at 72 h in [4] is greater than 100 µM. The 50% inhibitory concentration (IC50) in the series on Leishmania amazonensis [5] and in the series on Leishmania infantum [7] was greater than 100 µM in each case.
